2 compounds from ChEMBL document CHEMBL4732158, “Bicyclic Ligand-Biased Agonists of S1P: Exploring Side Chain Modifications to Modulate the PK, PD, and Safety Profiles” (J Med Chem, 2021) can be followed below.

What is called clearance is a measure of how efficiently the substance is removed, as volume per time. As a reminder, the bioavailability is dose-corrected exposure relative to a reference, in per cent. By ED50 is commonly meant the midpoint of the dose-response relation.

The source made the active and inactive calls. No cut-off for these calls is given here.

A short description of data set [1]: Pulmonary toxicity in Lewis rat assessed as fold elevation of BAL protein content at 2 mg/kg, po by chemistry analyzer based analysis relative to control. Type of data set: organism-based. Particulars: in vivo. A digest of the protocol:
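Lewis rats dosed orally; bronchoalveolar lavage protein measured at study end, expressed as fold over vehicle control.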

Data set [2] is described as follows: AUC ratio in orally dosed cynomolgus monkey blood assessed as phosphate metabolite to parent compound. Type of data set: ADME, organism-based, Macaca fascicularis. Particulars: in vivo, po. Summed up: (§1)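 Phosphate-to-parent ratio computed as blood AUC ratio after oral dosing in rats, dogs and monkeys.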
A short description of data set [3]: Drug concentration in Lewis rat blood assessed as concentration of parent compound at 2 mg/kg, po measured at 4 hrs by LC-MS/MS analysis. Type of data set: ADME, organism-based. The note with it: Lewis, blood, read-out: Ct. A digest of the protocol: (§2)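 Lewis rats (n = 2−4) dosed orally at 0.5, 1, 2 or 5 mg/kg; blood parent and phosphate metabolite concentrations and lymphocyte counts taken 4 and 24 h post-dose; phosphate-to-parent ratio from 24 h levels; significance versus vehicle by ANOVA with Dunnett's test.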

The test system of data set [4] is Rattus norvegicus. Put plainly: Antiinflammatory activity in complete freund's adjuvant-induced Lewis rat model of arthritis assessed as reduction in paw swelling at 0.5 mg/kg, po administered via gavage once daily and measured at day 18 to 22 by plethysmometric method relative to control. Type of data set: functional. More on the design: scale not given: the % may be the effect or the level left. The note with it: time 18-22 day.

A short description of data set [5]: Clearance in cynomolgus monkey at 1 mg/kg, iv. Type of data set: ADME, organism-based, Macaca fascicularis. Particulars: in vivo.
Data set [6] relates to Rattus norvegicus. Put plainly: Antiinflammatory activity in complete freund's adjuvant-induced Lewis rat model of arthritis assessed as reduction in paw edema administered via oral gavage once daily by plethysmometric method. Type of data set: functional, organism-based.
Data set [7] can be described thus: Terminal half life in Sprague- Dawley rat at 1 mg/kg, po or 1 mg/kg, iv. Type of data set: ADME, organism-based. The note with it: in vivo, read-out: beta t1/2 (converted). Summed up: (§3)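 Single IV and oral dosing in male animals, n = 3. Rats were Sprague-Dawley. Vehicle: 18.4% hydroxypropyl-β-cyclodextrin in 13.8 mM citric acid. Blood concentrations followed over time; terminal T1/2 and steady-state volume of distribution taken from the IV dose.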

A short description of data set [8]: Oral bioavailability in cynomolgus monkey at 1 mg/kg. Type of data set: ADME, organism-based, Macaca fascicularis. The note with it: in vivo.
For data set [9], the system named is Rattus norvegicus. Briefly: Antiinflammatory activity in complete freund's adjuvant-induced Lewis rat model of arthritis assessed as increase in paw volume at 2.5 mg/kg, po administered via gavage once daily by plethysmometric method. Type of data set: functional, organism-based.
Data set [10] is described as follows: Clearance in Sprague- Dawley rat at 1 mg/kg, iv. Type of data set: ADME, organism-based. Particulars: in vivo.
Data set [11] in a line: Volume of distribution at steady state in cynomolgus monkey at 1 mg/kg, po or 1 mg/kg, iv. Type of data set: ADME, organism-based, Macaca fascicularis. Particulars: in vivo, read-out: Vdss. A digest of the protocol:
as §3

Data set [12] in a line: Volume of distribution at steady state in Sprague- Dawley rat at 1 mg/kg, po or 1 mg/kg, iv. Type of data set: ADME, organism-based. Particulars: in vivo, read-out: Vdss. Summed up: as §3
Data set [13] can be described thus: Terminal half life in cynomolgus monkey at 1 mg/kg, po or 1 mg/kg, iv. Type of data set: ADME, organism-based, Macaca fascicularis. Particulars: in vivo, read-out: beta t1/2 (converted). Summed up:
as §3

Data set [14] in a line: Drug concentration in Lewis rat blood assessed as concentration of parent compound at 2 mg/kg, po measured at 24 hrs by LC-MS/MS analysis. Type of data set: ADME, organism-based. Particulars: in vivo, read-out: Ct. A digest of the protocol: as §2
Data set [15] deals with Rattus norvegicus. Briefly: Reduction in circulating lymphocytes count in Lewis rat at 2 mg/kg, po measured at 4 hrs by hematology analyzer based analysis. Set-up: scale not given: the % may be the effect or the level left. Type of data set: functional. Summed up: (§4)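 Lewis rats (n = 2−4) dosed orally; whole-blood lymphocyte counts taken 4 h and 24 h after dosing and reduction expressed versus vehicle-treated rats. Significance by ANOVA with Dunnett's test (p < 0.05 vs vehicle). Blood levels of parent and phosphate metabolite measured at the same time points in this PK/PD screen.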

Data set [16] is described as follows: Half life in Lewis rat at 2 mg/kg, po measured at 4 to 72 hrs. The note with it: Lewis, in vivo, time 4-72 hrs. Type of data set: ADME, organism-based. Summed up:
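Half-life estimated from oral-dosing blood PK profiles in Lewis rats sampled at four time points: 4, 24, 48 and 72 h.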

Data set [17] is described as follows: Reduction in circulating lymphocytes count in Lewis rat at 2 mg/kg, po measured at 24 hrs by hematology analyzer based analysis. Type of data set: Functional, organism-based. Set-up: scale not given: the % may be the effect or the level left. Particulars: in vivo. A digest of the protocol:
as §4

The nature of data set [18]: Cardiotoxicity in human iPSC derived cardiomyocytes assessed as change in heart rate at 1 nM measured over 2 hrs by multi-electrode array relative to control. Type of data set: toxicity, cell-based. Particulars: stem cell-derived cardiomyocyte, 0.001 µM. Summed up:
(§5)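 Phosphate metabolite of each compound prepared and tested on cultured human induced pluripotent stem cell-derived cardiomyocytes at 1 and 10 nM; beat rate change averaged over three or more replicates per concentration unless noted (some n = 2).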

The nature of data set [19]: AUC ratio in orally dosed Sprague-Dawley rat blood assessed as phosphate metabolite to parent compound. The note with it: in vivo, po. Type of data set: ADME, organism-based. Summed up: as §1
A short description of data set [20]: Oral bioavailability in Sprague- Dawley rat at 1 mg/kg. Type of data set: ADME, organism-based. Particulars: in vivo.
The subject of data set [21] is Rattus norvegicus. Briefly: Antiinflammatory activity in complete freund's adjuvant-induced Lewis rat model of arthritis assessed as effective dose administered via oral gavage once daily by plethysmometric method. Type of data set: functional.
Data set [22] in a line: Ratio of drug metabolism in Lewis rat blood assessed as phosphate ester metabolite to parent drug at 2 mg/kg, po measured at 24 hrs by LC-MS/MS analysis. Type of data set: ADME, organism-based. The note with it: in vivo. A digest of the protocol:
as §2

The nature of data set [23]: Cardiotoxicity in human iPSC derived cardiomyocytes assessed as change in heart rate at 10 nM measured over 2 hrs by multi-electrode array relative to control. Type of data set: toxicity, cell-based. The note with it: stem cell-derived cardiomyocyte, 0.01 µM. Summed up: as §5
In data set [24] the test system is Rattus norvegicus. Briefly: Antiinflammatory activity in complete freund's adjuvant-induced Lewis rat model of arthritis assessed as reduction in paw edema at 0.5 mg/kg, po administered via gavage once daily and measured at day 18 to 22 by plethysmometric method. Type of data set: functional, organism-based. The note with it: time 18-22 day.
A short description of data set [25]: Terminal half life in Sprague- Dawley rat at 2 mg/kg, iv. Type of data set: ADME, organism-based. The note with it: in vivo, read-out: beta t1/2 (converted). Summed up: as §3
The nature of data set [26]: AUC ratio in orally dosed Beagle dog blood assessed as phosphate metabolite to parent compound. Type of data set: ADME, organism-based, Canis lupus familiaris. The note with it: in vivo, po. Summed up:
as §1

Data set [27] can be described thus: Terminal half life in dog at 1 mg/kg, po. Particulars: in vivo, read-out: beta t1/2 (converted). Type of data set: ADME, organism-based, Canis lupus familiaris.
Data set [28] is described as follows: Clearance in Sprague- Dawley rat at 2 mg/kg, iv. Type of data set: ADME, organism-based. Particulars: in vivo.
Data set [29] deals with Rattus norvegicus. Briefly: Antiinflammatory activity in complete freund's adjuvant-induced Lewis rat model of arthritis assessed as reduction in paw swelling at 0.3 mg/kg, po administered via gavage once daily and measured at day 13 to 20 by plethysmometric method relative to control. Type of data set: functional. Set-up: scale not given: the % may be the effect or the level left. The note with it: time 13-20 day.

Data set [30] can be described thus: Volume of distribution at steady state in Sprague- Dawley rat at 2 mg/kg, iv. The note with it: in vivo, read-out: Vdss. Type of data set: ADME, organism-based. Summed up:
as §3

On to `CCOCCCC1CCc2cc([C@H]3CC[C@](N)(CO)C3)ccc2C1` (single isomer, unassigned), for which the “fold change (FC)” value in data set [1] is 1.2. In addition, the “Ratio AUC” value was found to be 0.73 in data set [2] and 0.9 in [19]. Also, the concentration at 4 h in data set [3] stood at 172 nM. The Activity is 75% in [4]; “Dose-dependent effect” in data set [6]; 78% in data set [15]; 83% in [17]; -14% in [18]; -29% in data set [23]. For the same compound, the values for the clearance in data set [5] and in data set [10] were 7.4 mL/min/kg and 6 mL/min/kg, respectively. The half-life in data set [7] was 1740 min; in data set [13], 1260 min; in data set [16], 1560 min. For the same compound, the results for the bioavailability in data set [8] and in data set [20] were 76% and 45%, respectively. For the same compound, the result in data set [9] and in data set [24] was inactive. The values for the Vd in data set [11] and in [12] were 8.4 L/kg and 12 L/kg, respectively. Moreover, the concentration in data set [14] was determined as 110 nM. In addition, the ED50 in data set [21] stood at 0.3 mg/kg. The Ratio in data set [22] was determined as 1.8.

On to `COCCCCCC1CCc2cc([C@H]3CC[C@](N)(CO)C3)ccc2C1` (single isomer, unassigned; 24), for which the “fold change (FC)” value in data set [1] is on record as 1.5. Also, the “Ratio AUC” value is recorded as less than 0.1 in data set [2], 0.31 in data set [26] and 0.3 in data set [19]. The concentration at 4 h in data set [3] is 188 nM. Moreover, the half-life in [25] was 1140 min; in data set [27] it was 3.38 days; in data set [13], 1020 min; in [16], 1080 min. Moreover, the clearance stood at 9.7 mL/min/kg in data set [5] and 10 mL/min/kg in [28]. The compound further yielded a bioavailability in [8] of 69%. The Vd turned out to be 9.9 L/kg in [11] and 13 L/kg in data set [30]. Besides, the Activity in data set [29] is recorded as 50%; in [15], 67%; in data set [17], 82%; in data set [18], -7%; in data set [23], -23%. The concentration in data set [14] was 98 nM. Moreover, in [21], the ED50 was 0.3 mg/kg. Besides, the Ratio in data set [22] is on record as 2.6.
